Data from ChEMBL document CHEMBL4354813, “Design, Synthesis, and Pharmacological Evaluation of Potent Positive Allosteric Modulators of the Glucagon-like Peptide-1 Receptor (GLP-1R)” (J Med Chem, 2020).
Activity calls are given as the source filed them. No cut-off for these calls is given here.

How the values were obtained:
Format in all cases: functional, cell-based
[1] = target: T1, Glucagon-like peptide 1 receptor (Homo sapiens, UniProt P43220); assay: Positive allosteric modulator activity at human GLP-1R expressed in PSC-HEK293 cells in presence of EC20 level of GLP1(9-36)NH2 incubated for 30 mins by HTRF cAMP assay
T1 sequence (P43220 whole entry): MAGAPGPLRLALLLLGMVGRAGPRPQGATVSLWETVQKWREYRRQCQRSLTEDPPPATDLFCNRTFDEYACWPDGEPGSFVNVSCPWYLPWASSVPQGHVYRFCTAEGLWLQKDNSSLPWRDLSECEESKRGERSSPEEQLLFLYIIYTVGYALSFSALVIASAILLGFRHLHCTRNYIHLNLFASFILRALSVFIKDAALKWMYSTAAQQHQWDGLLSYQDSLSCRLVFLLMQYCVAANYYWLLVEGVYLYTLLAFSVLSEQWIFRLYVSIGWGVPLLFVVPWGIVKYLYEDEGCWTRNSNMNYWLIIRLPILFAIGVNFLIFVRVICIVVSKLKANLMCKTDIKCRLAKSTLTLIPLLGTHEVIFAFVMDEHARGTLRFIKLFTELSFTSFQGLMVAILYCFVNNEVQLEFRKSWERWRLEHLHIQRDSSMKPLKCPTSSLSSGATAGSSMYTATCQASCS
Summary of the method: (§1)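 Thaw-and-use PSC-HEK293 cells stably expressing human GLP-1R, 2000 cells/well in HBSS/20 mM HEPES/0.1% BSA with 2 mM IBMX. Enhancer format: compound dose-response plus fixed EC20 GLP1(9-36)NH2. Shift format: GLP1(9-36)NH2 dose-response plus 10 or 3 μM compound. 30 min at room temperature. EC50 from a 4-parameter logistic fit.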

[2] = target: T1, Glucagon-like peptide 1 receptor; assay: Positive allosteric modulator activity at human GLP-1R expressed in PSC-HEK293 cells in presence of EC20 level of GLP1(9-36)NH2 incubated for 30 mins by HTRF cAMP assay relative to control
Summary of the method: as §1, with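 “temperature. HTRF cAMP read after 1 h lysis (665/620 nm).” for “temperature.”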

[3] = target: T1, Glucagon-like peptide 1 receptor; assay: Positive allosteric modulator activity at human GLP-1R expressed in PSC-HEK293 cells assessed as potentiation of GLP1(9-36)NH2-induced cAMP accumulation by measuring shift in EC50 of endogenous GLP1(9-36)NH2 at 10 uM incubated for 30 mins by HTRF cAMP assay relative to control
Summary of the method: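 Thawed frozen PSC-HEK293 cells stably expressing human GLP-1R, 2000 cells/well in HBSS/20 mM HEPES/0.1% BSA with 2 mM IBMX. Shift format: GLP1(9-36)NH2 dose-response with compound fixed at 10 or 3 µM; 30 min room temperature; cAMP by HTRF (665/620 nm ratio) after 1 h with lysis reagents; 4-parameter logistic fit; EC50 shift factor derived.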

[4] = target: T1, Glucagon-like peptide 1 receptor; assay: Positive allosteric modulator activity at human GLP-1R expressed in PSC-HEK293 cells assessed as potentiation of GLP1(9-36)NH2-induced cAMP accumulation by measuring shift in EC50 of endogenous GLP1(9-36)NH2 at 3 uM incubated for 30 mins by HTRF cAMP assay relative to control
Summary of the method: as §1, with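 “temperature. HTRF cAMP read after 1 h lysis (665/620 nm).” for “temperature.”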

[5] = target: T1, Glucagon-like peptide 1 receptor; assay: Positive allosteric modulator activity at GLP-1R in human 1.1B4 cells in presence of EC20 level of GLP1(9-36)NH2 incubated for 30 mins by HTRF cAMP assay relative to control
Summary of the method: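 Human pancreatic β-cell line 1.1B4, 20,000 cells/well cultured overnight, washed twice; compound concentration-response with fixed 10 nM GLP1(9-36)NH2, 30 min. cAMP by HTRF 665/620 ratio, normalised to buffer (1x HBSS, 0.1% BSA, 1 mM IBMX; 0%) and GLP-1(7-36)NH2 (100%); 4-parameter logistic fit.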

[6] = target: T2, Glucagon-like peptide 1 receptor (Mus musculus) (UniProt O35659); assay: Positive allosteric modulator activity at GLP-1R in mouse MIN6-c4 cells assessed as effect on glucose-mediated increase in intracellular Ca2+ level by FLIPR assay relative to control
T2 sequence (whole entry): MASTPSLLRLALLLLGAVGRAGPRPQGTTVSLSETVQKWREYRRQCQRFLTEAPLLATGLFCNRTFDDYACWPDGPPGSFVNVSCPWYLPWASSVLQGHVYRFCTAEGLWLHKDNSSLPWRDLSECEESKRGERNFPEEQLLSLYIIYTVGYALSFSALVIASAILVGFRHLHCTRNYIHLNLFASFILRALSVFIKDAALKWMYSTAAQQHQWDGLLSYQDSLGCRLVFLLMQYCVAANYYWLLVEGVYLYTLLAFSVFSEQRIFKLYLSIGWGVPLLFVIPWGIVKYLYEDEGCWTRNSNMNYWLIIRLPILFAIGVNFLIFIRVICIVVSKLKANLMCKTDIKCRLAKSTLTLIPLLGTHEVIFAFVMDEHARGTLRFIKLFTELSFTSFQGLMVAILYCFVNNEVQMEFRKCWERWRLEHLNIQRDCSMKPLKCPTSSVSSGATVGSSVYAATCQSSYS

[7] = system: HEK293; assay: Effect on cAMP accumulation in parental HEK293 cells incubated for 30 mins by HTRF cAMP assay; conditions: Homo sapiens
[8] = target: T1, Glucagon-like peptide 1 receptor; assay: Activity at human GLP-1R expressed in PSC-HEK293 cells incubated for 30 mins by HTRF cAMP assay
[9] = target: Glucagon receptor (Homo sapiens) (UniProt P47871); assay: Activity at human GCGR expressed in PSC-HEK293 cells incubated for 30 mins by HTRF cAMP assay
Sequence of Glucagon receptor (Homo sapiens) (P47871 whole entry): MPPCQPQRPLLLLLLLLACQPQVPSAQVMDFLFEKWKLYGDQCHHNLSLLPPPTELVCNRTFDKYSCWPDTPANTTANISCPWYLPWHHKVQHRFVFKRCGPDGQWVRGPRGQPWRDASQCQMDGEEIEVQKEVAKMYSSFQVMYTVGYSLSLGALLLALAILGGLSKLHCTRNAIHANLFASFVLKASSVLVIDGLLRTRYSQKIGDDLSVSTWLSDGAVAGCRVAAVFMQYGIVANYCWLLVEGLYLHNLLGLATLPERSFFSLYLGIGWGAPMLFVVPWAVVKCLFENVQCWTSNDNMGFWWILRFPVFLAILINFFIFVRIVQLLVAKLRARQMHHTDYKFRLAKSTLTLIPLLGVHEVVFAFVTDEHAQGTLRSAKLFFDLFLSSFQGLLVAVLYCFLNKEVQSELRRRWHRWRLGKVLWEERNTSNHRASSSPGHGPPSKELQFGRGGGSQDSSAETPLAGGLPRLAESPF

[10] = target: T3, Gastric inhibitory polypeptide receptor (Homo sapiens) (UniProt P48546); assay: Activity at human GIPR expressed in PSC-HEK293 cells incubated for 30 mins by HTRF cAMP assay
T3 sequence (whole entry): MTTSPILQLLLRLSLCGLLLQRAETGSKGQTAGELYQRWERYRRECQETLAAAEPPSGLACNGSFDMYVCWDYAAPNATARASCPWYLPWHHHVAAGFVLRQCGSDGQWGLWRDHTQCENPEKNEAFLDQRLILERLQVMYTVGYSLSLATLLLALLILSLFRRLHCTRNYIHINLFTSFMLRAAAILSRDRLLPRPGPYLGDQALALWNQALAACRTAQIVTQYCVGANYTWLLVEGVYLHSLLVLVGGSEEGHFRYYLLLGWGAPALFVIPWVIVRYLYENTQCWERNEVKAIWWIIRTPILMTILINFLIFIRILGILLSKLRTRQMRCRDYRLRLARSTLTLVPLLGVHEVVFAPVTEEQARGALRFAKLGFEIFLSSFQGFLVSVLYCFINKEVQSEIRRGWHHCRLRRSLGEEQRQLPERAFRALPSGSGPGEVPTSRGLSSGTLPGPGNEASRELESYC

[11] = target: T1, Glucagon-like peptide 1 receptor; assay: Positive allosteric modulator activity at human GLP-1R expressed in PSC-HEK293 cells assessed as potentiation of GLP-1(7-36)NH2-induced cAMP accumulation incubated for 30 mins by HTRF cAMP assay relative to control
[12] = target: T1, Glucagon-like peptide 1 receptor; assay: Positive allosteric modulator activity at human GLP-1R expressed in PSC-HEK293 cells assessed as potentiation of oxyntomodulin-induced cAMP accumulation incubated for 30 mins by HTRF cAMP assay relative to control
Summary of the method: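 Counterscreen in HEK293 cells with recombinant receptor, 2000 cells/well, 2 mM IBMX, 30 min at room temperature. Compound tested with 10 nM oxyntomodulin (GLP-1R cells) or with GLP-1(9-36)NH2 in glucagon-receptor-overexpressing cells. cAMP read by HTRF at 665/620 nm.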

[13] = target: Glucagon receptor (Homo sapiens) (UniProt P47871); assay: Positive allosteric modulator activity at human GCGR expressed in PSC-HEK293 cells assessed as potentiation of GLP-1(9-36)NH2-induced cAMP accumulation incubated for 30 mins by HTRF cAMP assay relative to control

EC50 [1] [nM]	Emax [2] [%]	Ratio EC50 [3]	Ratio EC50 [4]	Emax [5] [%]	fold change (FC) [6]	Activity [8]	Activity [9]	Activity [10]	Activity [11]	Activity [12]	Activity [13]	Compound	Activity [7]
1.5	100	3140	526	100	0.9	inactive	inactive	inactive	inactive	inactive	inactive	CC(O)CCN1C[C@H]2c3c(c4ccccc4n3C(=O)OC(C)(C)C)C[C@@H](C1=O)N2C(=O)CC1CCC(F)(F)CC1 (stereo partly specified)	inactive
5	100	8190	2220	102	1.2	inactive	inactive	inactive	inactive	inactive	inactive	CC(C)(C)OC(=O)n1c2c(c3ccccc31)C[C@H]1C(=O)N3C[C@@H](CC(=O)O)C[C@H]3[C@@H]2N1C(=O)CC1CCC(F)(F)CC1	inactive
